Active and inactive are the calls of the source. No cut-off for these calls is given here.
Legend:
[1] = tested on: SK-MEL-2; test: Growth inhibition of human SK-MEL-2 cells after 48 hrs by SRB assay; format: functional; details: SK-MEL-2, 48 h
Procedure, shortened: (§1)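 NCI human tumor cell line panel. Cells exposed for 48 h to five concentrations in a 10-fold serial dilution. Growth inhibition read as total cell protein by sulforhodamine B staining. GI50 calculated from log dose–response curves.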

[2] = tested on: SK-MEL-5; test: Growth inhibition of human SK-MEL-5 cells after 48 hrs by SRB assay; format: functional; details: SK-MEL-5, 48 h; procedure, shortened: as §1
[3] = tested on: UACC-257; test: Growth inhibition of human UACC257 cells after 48 hrs by SRB assay; format: functional; details: UACC-257, 48 h; procedure, shortened: as §1
[4] = tested on: UACC-62; test: Growth inhibition of human UACC62 cells after 48 hrs by SRB assay; format: functional; details: UACC-62, 48 h; procedure, shortened: as §1
[5] = tested on: IGROV-1; test: Growth inhibition of human IGROV1 cells after 48 hrs by SRB assay; format: functional; details: IGROV-1, 48 h
Procedure, shortened: (§2)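 This is the NCI cell-line panel. Cells are exposed for 48 h to five concentrations in 10-fold serial dilution. Growth is read by the SRB protein assay, and GI₅₀ is calculated from log dose–response curves.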

[6] = tested on: OVCAR-3; test: Growth inhibition of human OVCAR-3 cells after 48 hrs by SRB assay; format: functional; details: OVCAR-3, 48 h; procedure, shortened: as §2
[7] = tested on: OVCAR-4; test: Growth inhibition of human OVCAR4 cells after 48 hrs by SRB assay; format: functional; details: OVCAR-4, 48 h; procedure, shortened: as §2
[8] = tested on: OVCAR-5; test: Growth inhibition of human OVCAR5 cells after 48 hrs by SRB assay; format: functional; details: OVCAR-5, 48 h; procedure, shortened: as §2
[9] = tested on: OVCAR-8; test: Growth inhibition of human OVCAR8 cells after 48 hrs by SRB assay; format: functional; details: OVCAR-8, 48 h; procedure, shortened: as §2
[10] = tested on: SK-OV-3; test: Growth inhibition of human SKOV3 cells after 48 hrs by SRB assay; format: functional; details: SK-OV-3, 48 h; procedure, shortened: as §1
[11] = tested on: 786-0; test: Growth inhibition of human 786-0 cells after 48 hrs by SRB assay; format: functional; details: 786-0, 48 h; procedure, shortened: as §2
[12] = tested on: A498; test: Growth inhibition of human A498 cells after 48 hrs by SRB assay; format: functional; details: A498, 48 h; procedure, shortened: as §2
[13] = tested on: ACHN; test: Growth inhibition of human ACHN cells after 48 hrs by SRB assay; format: functional; procedure, shortened: as §2
[14] = tested on: CAKI-1; test: Growth inhibition of human Caki1 cells after 48 hrs by SRB assay; format: functional; details: CAKI-1, 48 h; procedure, shortened: as §2
[15] = tested on: RXF 393; test: Growth inhibition of human RXF393 cells after 48 hrs by SRB assay; format: functional; details: RXF 393, 48 h; procedure, shortened: as §2
[16] = tested on: SN12C; test: Growth inhibition of human SN12C cells after 48 hrs by SRB assay; format: functional; procedure, shortened: as §1
[17] = tested on: TK-10; test: Growth inhibition of human TK10 cells after 48 hrs by SRB assay; format: functional; details: TK-10, 48 h; procedure, shortened: as §1
[18] = tested on: UO-31; test: Growth inhibition of human UO31 cells after 48 hrs by SRB assay; format: functional; details: UO-31, 48 h; procedure, shortened: as §1
[19] = tested on: PC-3; test: Growth inhibition of human PC3 cells after 48 hrs by SRB assay; format: functional; details: PC-3, 48 h; procedure, shortened: as §2
[20] = tested on: DU-145; test: Growth inhibition of human DU145 cells after 48 hrs by SRB assay; format: functional; details: DU-145, 48 h; procedure, shortened: as §2
[21] = tested on: MCF7; test: Growth inhibition of human MCF7 cells after 48 hrs by SRB assay; format: functional; details: MCF7, 48 h; procedure, shortened: as §2
[22] = tested on: NCI/ADR-RES; test: Growth inhibition of human NCI/ADR-RES cells after 48 hrs by SRB assay; format: functional; procedure, shortened: as §2
[23] = tested on: MDA-MB-231; test: Growth inhibition of human MDA-MB-231 cells after 48 hrs by SRB assay; format: functional; details: MDA-MB-231, 48 h; procedure, shortened: as §2
[24] = Growth inhibition of human Hs 578T cells after 48 hrs by SRB assay; format: functional; procedure, shortened: as §2
[25] = tested on: MDA-MB-435; test: Growth inhibition of human MDA-MB-435 cells after 48 hrs by SRB assay; format: functional; details: MDA-MB-435, 48 h; procedure, shortened: as §2
[26] = tested on: BT-549; test: Growth inhibition of human BT549 cells after 48 hrs by SRB assay; format: functional; details: BT-549, 48 h; procedure, shortened: as §2
[27] = tested on: MCF7; test: Cell cycle arrest in human MCF7 cells by accumulation at G2/M phase at 0.1 uM after 48 hrs by flow cytometry (Rvb=5.9%); format: functional
[28] = tested on: MCF7; test: Cell cycle arrest in human MCF7 cells by accumulation at G2/M phase at 1 uM after 48 hrs by flow cytometry (Rvb=5.9%); format: functional
[29] = tested on: MCF7; test: Cell cycle arrest in human MCF7 cells by accumulation at G2/M phase at 5 uM after 48 hrs by flow cytometry (Rvb=5.9%); format: functional
[30] = tested on: MCF7; test: Cell cycle arrest in human MCF7 cells by accumulation at G2/M phase at 10 uM after 48 hrs by flow cytometry (Rvb=5.9%); format: functional
[31] = tested on: HUVEC; test: Antiangiogenic activity in HUVEC cells assessed inhibition of tube formation at 1 uM after 16 hrs by tube formation assay; format: functional, cell-based; details: Homo sapiens
Procedure, shortened: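 HUVEC cells (1 × 10⁵) are seeded onto a Matrigel surface and tube formation is scored after treatment.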

[32] = tested on: Aorta; test: Antiangiogenic activity in rat aortic rings assessed inhibition of sprouts formation at 5 uM after 6 days by aortic ring assay; format: functional, tissue-based
[33] = Displacement of [3H]colchicine from tubulin at 5 uM by DEAE-cellulose filter method

Compound `COc1ccc(/C=C/C(=O)c2cc(OC)c(OC)c(OC)c2)cc1B(O)O` has a GI50 [1] of 3330 nM, a GI50 [2] of 310 nM and a GI50 [3] of 4410 nM. For the same compound, the GI50 [4] was 34 nM, the GI50 [5] was 88 nM and the GI50 [6] was 2080 nM. The GI50 [7] was 2060 nM, the GI50 [8] was 1810 nM and the GI50 [9] was 300 nM. For the same compound, the GI50 [10] was under 10 nM, the GI50 [11] was 390 nM and the GI50 [12] was 4760 nM. The GI50 [13] was 520 nM, the GI50 [14] was 6390 nM and the GI50 [15] was 390 nM. It also gave a GI50 [16] of 460 nM, a GI50 [17] of 20900 nM and a GI50 [18] of 320 nM. It also gave a GI50 [19] of 250 nM, a GI50 [20] of 50 nM and a GI50 [21] of 34 nM. The GI50 [22] was 50 nM, the GI50 [23] was 110 nM and the GI50 [24] was 46 nM. For the same compound, the GI50 [25] was 1950 nM, the GI50 [26] was 21 nM and the Activity [27] was 6.4%. For the same compound, the Activity [28] was 7.1%, the Activity [29] was 7.4% and the Activity [30] was 14%. For the same compound, the inhibition [31] was “Active”, the inhibition [32] was “Active” and the inhibition [33] was 4.4%.

Reference: ChEMBL document CHEMBL1157725 (Bioorg Med Chem, 2010)
